From ChEMBL document CHEMBL1150373, “Selection of phage-displayed peptides that bind to a particular ligand-bound antibody” (Bioorg Med Chem, 2008) come the findings set out here.

pKd: −log10 of the molar value. Peptide text beside a SMILES is read from it.

Test [1] can be described thus: Binding affinity to mouse-human chimeric antibody 93F3.
A short description of test [2]: Binding affinity to fragment antigen binding portion of mouse-human chimeric 93F3 antibody assessed as relative signal by ELISA in presence of 10 uM 5-{[4-(3,5-dioxohexyl)phenyl]amino}-5-oxopentanoic acid. In short, it runs like this:
(§1)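 Antibody 93F3 coated on microtiter wells (1 µg/25 µL PBS, 37 °C 1 h), blocked with 3% BSA/PBS at 37 °C 1 h. Phage culture supernatant was added with diketone (final 10 µM, from 20 µM in 1% DMSO/PBS) or PBS alone, then incubated 37 °C 1 h. Wells washed with water; bound phage detected with anti-M13–HRP plus ABTS/H2O2, A405.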

The nature of test [3]: Binding affinity to fragment antigen binding portion of mouse-human chimeric 93F3 antibody assessed as relative signal by ELISA. An outline of the steps: as §1
The nature of test [4]: Binding affinity to fragment antigen binding portion of mouse-human chimeric 93F3 antibody assessed as relative signal by ELISA in presence of 10 uM 6-(4-nitrophenyl)hexane-2,4-dione. In short, it runs like this:
as §1

A short description of test [5]: Binding affinity to fragment antigen binding portion of mouse-human chimeric 93F3 antibody assessed as relative signal by ELISA in presence of 10 uM 2-acetylcyclohexanone. An outline of the steps:
as §1
(In general: An ELISA detects its analyte on a solid surface through an enzyme-linked reagent.)

A word on the pKd: it is the negative decadic logarithm of the Kd, by convention in mol/L. High values mean a low Kd, low ones a high Kd. As for `CC(=O)CC(=O)CCc1ccccc1`, the pKd in test [1] is 6.00.
Take `CC(C)C[C@@H](NC(=O)[C@H](Cc1ccc(O)cc1)NC(=O)[C@@H](N)Cc1c[nH]c2ccccc12)C(=O)N1CCC[C@H]1C(=O)N[C@@H](CC(=O)O)C(=O)N[C@@H](CC(N)=O)C(=O)N1CCC[C@H]1C(=O)N[C@@H](CO)C(=O)N[C@H](C(=O)N[C@@H](Cc1c[nH]c2ccccc12)C(=O)N[C@@H](Cc1cnc[nH]1)C(=O)N[C@H](C(=O)O)[C@@H](C)O)[C@@H](C)O`: the Activity was 0.1 in test [2], 1 in test [3], 0.1 in test [4] and 0.7 in test [5].
Regarding `C[C@H](O)[C@H](NC(=O)[C@@H]1CCCN1C(=O)[C@H](Cc1ccccc1)NC(=O)[C@H](Cc1c[nH]c2ccccc12)NC(=O)[C@H](Cc1c[nH]c2ccccc12)NC(=O)[C@@H]1CCCN1C(=O)[C@@H](N)CS)C(=O)N[C@@H](CCC(N)=O)C(=O)N[C@@H](CS)C(=O)O`, the Activity came to 0.1 in test [2], 0.2 in test [3], 0.1 in test [4] and 1 in test [5].
Take `CC(C)C[C@H](NC(=O)[C@H](Cc1cnc[nH]1)NC(=O)[C@H](Cc1c[nH]c2ccccc12)NC(=O)[C@@H]1CCCN1C(=O)[C@@H](N)CS)C(=O)N[C@@H](CC(C)C)C(=O)N1CCC[C@H]1C(=O)N[C@@H](Cc1ccccc1)C(=O)N[C@@H](CS)C(=O)O` (H-CPWHLLPFC-OH): the Activity was 0.1 in test [2], 1 in test [3], 0.2 in test [4] and 0.8 in test [5].
On to `CC(C)C[C@H](NC(=O)[C@H](C)NC(=O)[C@H](Cc1cnc[nH]1)NC(=O)[C@@H](NC(=O)[C@H](CC(C)C)NC(=O)[C@@H]1CCCN1C(=O)[C@H](CO)NC(=O)[C@@H](N)CS)[C@@H](C)O)C(=O)N[C@@H](CS)C(=O)O` (H-CSPLTHALC-OH), for which the Activity in test [2] amounted to 1; in test [3], 0.2; in test [4] it was 0.2; in test [5], 0.2.
As to `CC(C)C[C@H](NC(=O)[C@H](Cc1c[nH]c2ccccc12)NC(=O)[C@H](Cc1cnc[nH]1)NC(=O)[C@@H](NC(=O)[C@H](Cc1ccccc1)NC(=O)[C@@H]1CCCN1C(=O)[C@@H](NC(=O)[C@@H](N)CS)[C@@H](C)O)[C@@H](C)O)C(=O)N[C@@H](CS)C(=O)O` (H-CTPFTHWLC-OH), the Activity in test [2] is 1; in test [3], 0.1; in test [4] it was 0.1; in test [5], 0.1.
For the molecule H-QVPWSYLANGLL-OH, the Activity in test [2] was determined as 0.1; in test [3], 1; in test [4], 0.2; in test [5], 0.7.
